How the values were obtained:
[1] = target: Sodium-dependent dopamine transporter (Rattus norvegicus, UniProt P23977); assay: Inhibition of [3H]WIN-35428 binding to the dopamine transporter in rat striata.
[2] = target: Norepinephrine transporter (Rattus norvegicus, UniProt Q9WTR4); assay: Inhibition of [3H]nisoxetine binding to the norepinephrine transporter in rat midbrain.
[3] = target: Monoamine transporters; Norepinephrine & serotonin (Rattus norvegicus) (UniProt P31652+Q9WTR4); assay: Selectivity for norepinephrine and serotonin transporters; type: protein assay
Outline: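 The NE/5-HT IC50 ratio is derived from IC50 values from two binding assays in rat brain. One is [3H]nisoxetine binding in midbrain (NE transporter). The other is [3H]paroxetine binding in frontal cortex (5-HT transporter).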

[4] = target: Monoamine transporters; serotonin & dopamine (Rattus norvegicus) (UniProt P31652+P23977); assay: Selectivity for dopamine and serotonin transporters; type: protein assay
Sequence of Monoamine transporters; serotonin & dopamine (Rattus norvegicus) (P23977 whole entry, looked up): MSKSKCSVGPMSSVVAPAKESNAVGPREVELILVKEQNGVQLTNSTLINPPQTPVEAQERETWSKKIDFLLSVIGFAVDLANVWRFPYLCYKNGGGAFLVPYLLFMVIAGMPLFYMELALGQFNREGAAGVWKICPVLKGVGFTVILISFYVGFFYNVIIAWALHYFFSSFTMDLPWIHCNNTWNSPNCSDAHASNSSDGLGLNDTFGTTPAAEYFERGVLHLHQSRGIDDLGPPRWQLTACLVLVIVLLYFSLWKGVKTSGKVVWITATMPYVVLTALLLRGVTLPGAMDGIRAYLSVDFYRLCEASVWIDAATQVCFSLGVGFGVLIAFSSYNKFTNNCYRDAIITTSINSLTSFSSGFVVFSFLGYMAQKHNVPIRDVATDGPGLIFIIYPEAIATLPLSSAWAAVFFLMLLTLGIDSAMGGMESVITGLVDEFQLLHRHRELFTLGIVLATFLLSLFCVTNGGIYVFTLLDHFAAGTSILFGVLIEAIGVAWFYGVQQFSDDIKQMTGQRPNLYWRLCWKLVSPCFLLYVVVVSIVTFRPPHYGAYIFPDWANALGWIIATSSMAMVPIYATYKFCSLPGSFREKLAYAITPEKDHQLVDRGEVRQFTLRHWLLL
Sequence of Monoamine transporters; serotonin & dopamine (Rattus norvegicus) (P31652 whole entry, looked up): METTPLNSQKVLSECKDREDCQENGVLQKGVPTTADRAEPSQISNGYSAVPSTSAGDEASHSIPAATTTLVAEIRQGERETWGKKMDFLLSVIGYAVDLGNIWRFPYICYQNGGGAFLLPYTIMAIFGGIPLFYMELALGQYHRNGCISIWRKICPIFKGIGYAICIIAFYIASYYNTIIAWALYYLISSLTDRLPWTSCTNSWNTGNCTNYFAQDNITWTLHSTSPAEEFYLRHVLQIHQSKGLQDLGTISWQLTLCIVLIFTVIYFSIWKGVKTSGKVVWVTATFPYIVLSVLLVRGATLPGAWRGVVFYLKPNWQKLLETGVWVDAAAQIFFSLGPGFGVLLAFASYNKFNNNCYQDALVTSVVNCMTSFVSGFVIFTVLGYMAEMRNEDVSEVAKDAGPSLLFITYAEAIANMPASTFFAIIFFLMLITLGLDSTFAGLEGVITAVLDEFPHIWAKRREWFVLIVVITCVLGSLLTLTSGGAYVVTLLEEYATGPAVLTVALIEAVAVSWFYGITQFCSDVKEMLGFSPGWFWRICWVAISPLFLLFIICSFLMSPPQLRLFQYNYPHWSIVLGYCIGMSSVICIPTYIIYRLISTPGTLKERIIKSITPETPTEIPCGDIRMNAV

[5] = target: Sodium-dependent serotonin transporter (Rattus norvegicus, UniProt P31652); assay: Inhibition of [3H]paroxetine binding to serotonin transporter in rat frontal cortex; type: tissue-based
Sequence of Sodium-dependent serotonin transporter (P31652 whole entry): as the sequence (P31652 whole entry, looked up) above

Sequence of Norepinephrine transporter (Q9WTR4 whole entry): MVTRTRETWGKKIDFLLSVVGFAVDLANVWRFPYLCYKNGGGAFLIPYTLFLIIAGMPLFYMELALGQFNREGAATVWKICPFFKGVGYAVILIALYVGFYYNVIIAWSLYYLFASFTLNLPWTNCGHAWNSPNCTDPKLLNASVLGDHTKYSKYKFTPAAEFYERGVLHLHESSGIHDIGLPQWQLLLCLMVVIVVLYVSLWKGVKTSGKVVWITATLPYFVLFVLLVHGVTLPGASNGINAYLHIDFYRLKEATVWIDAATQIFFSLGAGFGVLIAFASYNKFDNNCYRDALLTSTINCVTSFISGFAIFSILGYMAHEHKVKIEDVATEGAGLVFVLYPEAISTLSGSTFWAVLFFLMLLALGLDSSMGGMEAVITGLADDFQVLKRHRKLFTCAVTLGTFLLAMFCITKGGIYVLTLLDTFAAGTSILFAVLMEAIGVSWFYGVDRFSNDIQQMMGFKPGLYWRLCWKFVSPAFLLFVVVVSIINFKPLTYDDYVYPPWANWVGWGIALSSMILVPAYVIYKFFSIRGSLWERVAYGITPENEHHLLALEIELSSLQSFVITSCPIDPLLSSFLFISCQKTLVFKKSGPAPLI
Sequence of Sodium-dependent dopamine transporter (P23977 whole entry): as the sequence (P23977 whole entry, looked up) above

| SMILES | IC50 [1] [nM] | IC50 [2] [nM] | Ratio [3] | Ratio [4] | IC50 [5] [nM] |
| --- | --- | --- | --- | --- | --- |
| C=Cc1ccc(C2CC3CCC(N3)C2C(=O)OC)cc1 (stereo not given) | 1.73 | 14.9 | 6.6 | 0.77 | – |
| C=C(C)c1ccc(C2CC3CCC(C2C(=O)OC)N3C)cc1 (stereo not given) | 14.1 | 1330 | 425 | 4.6 | – |
| C/C=C\c1ccc(C2CC3CCC(N3)C2C(=O)OC)cc1 (cis isomer) | 31.6 | 147 | 128 | 28 | 1.15 |
| COC(=O)C1C2CCC(CC1c1ccc(C(C)C)cc1)N2 (stereo not given) | 320 | – | 21 | – | – |
| CCCc1ccc(C2CC3CCC(N3)C2C(=O)OC)cc1 (stereo not given) | 212 | 532 | 21 | 8.2 | 26 |
| C/C=C\c1ccc(C2CC3CCC(C2C(=O)OC)N3C)cc1 (stereo not given) | 15 | 2800 | 395 | 2.1 | 7.09 |
| C/C=C/c1ccc(C2CC3CCC(C2C(=O)OC)N3C)cc1 (stereo not given) | 5.29 | 1590 | 140 | 0.46 | – |
| CCc1ccc(C2CC3CCC(C2C(=O)OC)N3C)cc1 (stereo not given) | 55 | 4030 | 142 | 1.9 | – |
| COC(=O)[C@@H]1C2CCC(C[C@@H]1OC(=O)c1ccccc1)N2 (stereo not given in full) | 206 | 139 | 1.1 | 1.6 | 127 |
| C#Cc1ccc(C2CC3CCC(C2C(=O)OC)N3C)cc1 (stereo not given) | 1.2 | 83.2 | 19 | 0.27 | 4.4 |
| CCc1ccc(C2CC3CCC(N3)C2C(=O)OC)cc1 (stereo not given) | 49.9 | 122 | 15 | 6.1 | – |
| CCCc1ccc(C2CC3CCC(C2C(=O)OC)N3C)cc1 (stereo not given) | 68.5 | 3920 | 56 | 0.97 | – |
| C=CCc1ccc(C2CC3CCC(N3)C2C(=O)OC)cc1 (stereo not given) | 56.5 | 89.7 | 15 | 9.1 | 6.2 |
| C#Cc1ccc(C2CC3CCC(N3)C2C(=O)OC)cc1 (stereo not given) | 1.24 | 21.8 | 13.7 | 0.78 | 1.59 |
| C/C=C/c1ccc(C2CC3CCC(N3)C2C(=O)OC)cc1 (trans isomer) | 28.6 | 54 | 42 | 22 | 1.3 |
| C=CCc1ccc(C2CC3CCC(C2C(=O)OC)N3C)cc1 (stereo not given) | 32.8 | 2480 | 87 | 1.16 | 28.4 |
| COC(=O)C1C(c2ccc(C(C)C)cc2)CC2CCC1N2C (stereo not given) | 597 | 75000 | 392 | 3.1 | 191 |
| C=Cc1ccc(C2CC3CCC(C2C(=O)OC)N3C)cc1 (stereo not given) | 1.24 | 78 | 8.2 | 0.13 | 9.5 |
| CC#Cc1ccc(C2CC3CCC(N3)C2C(=O)OC)cc1 (stereo not given) | 6.11 | 116 | 37 | 1.93 | 3.16 |
| C=C(C)c1ccc(C2CC3CCC(N3)C2C(=O)OC)cc1 (stereo not given) | 23 | 144 | 240 | 38 | 0.6 |
| CC#Cc1ccc(C2CC3CCC(C2C(=O)OC)N3C)cc1 (stereo not given) | 2.37 | 820 | 52 | 0.15 | – |
